Consider 28 compounds from ChEMBL document CHEMBL1139618, “The synthesis of substituted bipiperidine amide compounds as CCR3 ligands: antagonists versus agonists” (Bioorg Med Chem Lett, 2005).

Where “and” joins values, the source holds several entries; their conditions need not be identical. Equal values may be shown once.

In general, Ki refers to the equilibrium dissociation constant of an inhibitor or competing ligand from its target. A low value points to tighter binding. What is called inhibition is the drop in the measured response relative to a control, in per cent. A high value points to a response far below the control. Broadly, the Emax is the greatest response seen or fitted, relative to the assay's reference. As usually defined, the IC50 is the concentration that inhibits the measured activity by half. One may read the AUC as concentration integrated over time.

For series [1], the target named is T1, C-C chemokine receptor type 3 (Homo sapiens, UniProt P51677).
T1 sequence (P51677 whole entry): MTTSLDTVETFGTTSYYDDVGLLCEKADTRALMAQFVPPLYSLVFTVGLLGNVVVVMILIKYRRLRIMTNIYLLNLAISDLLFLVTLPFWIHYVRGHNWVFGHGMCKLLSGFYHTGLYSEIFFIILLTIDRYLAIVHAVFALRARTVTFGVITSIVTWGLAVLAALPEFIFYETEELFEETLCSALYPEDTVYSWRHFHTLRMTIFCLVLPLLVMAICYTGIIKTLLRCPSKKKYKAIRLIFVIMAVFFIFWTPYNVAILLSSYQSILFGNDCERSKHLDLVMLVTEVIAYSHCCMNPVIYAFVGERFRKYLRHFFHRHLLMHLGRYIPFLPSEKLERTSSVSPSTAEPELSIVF
The series is described as follows: (§1) In vitro binding activity against C-C chemokine receptor type 3 using [35S]GTP-gamma-S, as radioligand. It is filed as functional. (Binding of GTPγS marks nucleotide exchange on a G protein.)

Series [2] has as its target T2, C-C chemokine receptor type 3 (Homo sapiens) (UniProt P51677).
T2 sequence (whole entry): T1 sequence (P51677 whole entry)
The series is described as follows: In vitro percent inhibition against C-C chemokine receptor type 3 using [35S]GTP-gamma-S, as radioligand at 1 uM. The class given is functional.

Series [3] deals with T2, C-C chemokine receptor type 3 (Homo sapiens). The experiment in a line: In vitro percent increase over basal binding of [35S]-GTP-gamma S against C-C chemokine receptor type 3 at 10 uM. The class given is functional. In a few lines:
(§2)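 [³⁵S]GTPγS binding to CCR3 receptor-membrane preparations in excess GDP, testing for agonism. E_max % is the percent rise over basal [³⁵S]GTPγS binding at 10 μM compound, expressed as a percent of the maximal response to 100 nM eotaxin.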

Series [4] can be described thus: Inhibitory concentration against CREM 3 cell line using calcium flux assay at 37 C at 7.4 pH with compound dissolved in DMSO. It is filed as functional, cell-based. As to conditions: CREM3. The essentials:
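CREM3 cells (rat Y3 line transfected with human CCR3) were used at 37 °C. Compounds were dissolved in DMSO and diluted in pH 7.4 HBSS containing HEPES, BSA and probenecid.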

A short description of series [5]: In vivo Area under curve in rat at 3 mg/kg after IV administration. Details: dose 3 mg/kg, route intravenous. The class given is ADME, organism-based.
Series [6] addresses T2, C-C chemokine receptor type 3 (Homo sapiens). The experiment in a line: In vitro percent inhibition against C-C chemokine receptor type 3 using [35S]GTP-gamma-S, as radioligand; at 1 uM. It is filed as functional.
Series [7] has the same target. The experiment in a line: In vitro percent increase over basal binding of [35S]-GTP-gamma S against C-C chemokine receptor type 3. The class given is functional. The essentials:
as §2

Series [8] has the same target. The series is described as follows: In vitro binding activity against C-C chemokine receptor type 3 using [35S]GTP-gamma-S, as radioligand at 1 uM. The class given is functional.
Series [9] has the same target. The series is described as §1. It is filed as functional. Particulars: concentration not given here.

Turning to `COc1ccccc1C(=O)NCC1CCCN(C2CCN(Cc3ccc(Cl)c(Cl)c3)CC2)C1` (stereo not drawn), the Ki in [1] worked out at 0.092 µM.
Turning to `O=C(NCC1CCCN(C2CCN(Cc3ccc(Cl)c(Cl)c3)CC2)C1)C1CCCCC1` (stereo not drawn), affinity in [1] was put at a Ki of 0.107 µM.
`O=C(NCC1CCCN(C2CCN(CC3CCCCC3)CC2)C1)c1ccc2ncccc2c1` (stereo not drawn) had an inhibition in series [2] of 17%.
Take `CC(=O)NCC1CCCN(C2CCN(Cc3ccc(Cl)c(Cl)c3)CC2)C1` (stereo not drawn): the Ki in series [1] worked out at 0.533 µM.
As to `O=C(NCC1CCCN(C2CCN(Cc3cc(Cl)cc(Cl)c3)CC2)C1)c1ccc2ncccc2c1` (stereo not drawn), the Ki in series [1] was 0.398 µM. Further, the Emax in [3] was determined as 45%.
Turning to `O=C(NCC1CCCN(C2CCN(Cc3ccc(Cl)c(Cl)c3)CC2)C1)c1ccc2ncccc2c1` (stereo not drawn), the IC50 in [4] turned out to be 0.215 µM. In series [1], this compound registered a Ki of 0.023 µM. Also, in series [3], the Emax was -7%. This compound also came in with an AUC in series [5] of 264 ng·h/mL.
On to `O=C(NCC1CCCN(C2CCN(C(=O)c3ccc(Cl)c(Cl)c3)CC2)C1)c1ccc2ncccc2c1` (stereo not drawn), for which the inhibition in series [6] is 20%.
As for `CC1(N2CCCC(CNC(=O)c3ccc4ncccc4c3)C2)CCN(Cc2ccc(Cl)c(Cl)c2)CC1` (stereo not drawn), the Emax in [7] turned out to be 8%. In addition, the Ki in [1] came to 0.05 µM.
As to `O=C(NCC1CCCN(C2CCN(Cc3ccc(Cl)c(Cl)c3)CC2)C1)c1cccc2[nH]ccc12` (stereo not drawn), the affinity in series [1] corresponds to a Ki of 0.036 µM.
Regarding `O=C(NCC1CCCN(C2CCN(Cc3ccccc3Cl)CC2)C1)c1ccc2ncccc2c1` (stereo not drawn), the inhibition in [8] was 36%.
`Cc1ccccc1C(=O)NCC1CCCN(C2CCN(Cc3ccc(Cl)c(Cl)c3)CC2)C1` (stereo not drawn) had a Ki in series [1] of 0.06 µM.
On the same count and under the same terms, as for `O=C(NCC1CCCN(C2CCN(Cc3ccc(Cl)c(Cl)c3)CC2)C1)c1cnnc2ccccc12` (stereo not drawn), the figure is 0.099 µM.
For `O=C(NCC1CCCN(C2CCN(Cc3ccc(Cl)c(Cl)c3)CC2)C1)c1ccccc1Cl` (stereo not drawn), the inhibition in series [9] is 27%.
Consider `O=C(NCC1CCCN(C2CCN(Cc3cc(Cl)ccc3Cl)CC2)C1)c1ccc2ncccc2c1` (stereo not drawn), for which the Ki in [1] came to 0.391 µM. Further, in series [3], the Emax was 45%.
In the case of `O=C(Nc1ccc(Cl)c(Cl)c1)NN1CCC(N2CCCC(CNC(=O)c3ccc4ncccc4c3)C2)CC1` (stereo not drawn), the inhibition in [2] amounted to 6%.
`O=C(NCC1CCCN(C2CCN(Cc3ccc(Cl)c(Cl)c3)CC2)C1)c1nccc2ccccc12` (stereo not drawn): the Ki in [1] turned out to be 0.034 µM.
Turning to `O=C(NCC1CCCN(C2CCN(C(=O)Cc3ccc(Cl)c(Cl)c3)CC2)C1)c1ccc2ncccc2c1` (stereo not drawn), affinity in series [1] was put at a Ki of 0.767 µM. This Ki lies about 23-fold higher than the previous one.
The compound `Cc1ccccc1CC(=O)NCC1CCCN(C2CCN(Cc3ccc(Cl)c(Cl)c3)CC2)C1` (stereo not drawn) displayed an inhibition constant Ki in [1] of 0.086 µM.
For the compound `O=C(NCC1CCCN(C2CCN(Cc3ccc(Cl)c(Cl)c3)CC2)C1)c1ccc2ccccc2c1` (stereo not drawn), the affinity in series [1], expressed as Ki, was 0.048 µM.
As for `O=C(NCC1CCCN(C2CCN(Cc3ccc(Cl)c(Cl)c3)CC2)C1)c1ccc2[nH]ccc2c1` (stereo not drawn), the Ki in series [1] amounted to 0.029 µM.
For `O=C(NCC1CCCN(C2CCN(Cc3ccc(Cl)cc3)CC2)C1)c1ccc2ncccc2c1` (stereo not drawn), in series [1], the affinity, expressed as Ki, was 0.095 µM. Moreover, the Emax in [3] was -8%.
As for `O=C(NCC1CCCN(C2CCN(Cc3ccc(Cl)c(Cl)c3)CC2)C1)c1cccc2cccnc12` (stereo not drawn), the Ki in series [1] is 0.03 µM and 0.036 µM.
For `O=C(NCC1CCCN(C2CCN(CCc3ccc(Cl)c(Cl)c3)CC2)C1)c1ccc2ncccc2c1` (stereo not drawn), the affinity in series [1] corresponds to a Ki of 0.18 µM. Moreover, in series [3], the Emax is 2%.
In the case of `O=C(NCC1CCCN(C2CCN(Cc3ccc(Cl)c(Cl)c3)CC2)C1)c1cccc2ccccc12` (stereo not drawn), the affinity in [1], expressed as Ki, was 0.058 µM.
On to `CC1CN(Cc2ccc(Cl)c(Cl)c2)CCC1N1CCCC(CNC(=O)c2ccc3ncccc3c2)C1` (stereo not drawn), for which, in series [7], the Emax was found to be 96%. This compound also came in with a Ki in [1] of 0.0073 µM.
In series [1], `O=C(NCC1CCCN(C2CCN(Cc3ccc(Cl)c(Cl)c3)CC2)C1)c1ccc2nc[nH]c2c1` (stereo not drawn) displayed a Ki of 0.047 µM.
`O=C(NCC1CCCN(C2CCN(Cc3ccc(Cl)c(Cl)c3)CC2)C1)c1ccnc2ccccc12` (stereo not drawn) showed a Ki in series [1] of 0.08 µM.
`CC(c1ccc(Cl)c(Cl)c1)N1CCC(N2CCCC(CNC(=O)c3ccc4ncccc4c3)C2)CC1` (stereo not drawn): in series [1], the Ki was found to be 0.074 µM. The Emax in series [3] is -12%.
